Assay outcomes as filed in PubChem BioAssay.
Pf gamet viab: late stage P. falciparum gametocyte viability inhibitors, primary screen, ATP luminescence, HTS; P. falciparum stage V gametocytes, 24 h; inhibition, % at 10.9 µM; 150,000 compounds, 0.065% hits; AID 743093, 2013;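 active = inhibition above the mean plus 3 SD of compounds within the control limits, set per campaign, cut at about 38% in these data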;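 also: 0% = DMSO wells and 100% = medium only without gametocytes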
STAT1 activator: STAT1 signaling activators, primary screen, cell-based, HTS, luciferase reporter | NIH 3T3 STAT1-luciferase reporter, IFN-gamma, luminescence; 100% = IFN-gamma alone, no compound | activation (% of control), % at 5.5 µM | 200,000 compounds, 2.6% hits | AID 932, 2007;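 active = activation above the screen-wide mean activation plus 3 SD, cut at about 130% in these data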;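 also: raw ratio to IFN-gamma control signal so 100% means no change and 0% no light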
NF-kB expr up: activators of NF-kB expression in neurons, primary screen, cell-based, HTS. 190,000 compounds, 1.6% hits. human neuronal cells, NF-kB reporter expression; stronger effect = higher value. AID 1239, 2008. fold change at 12.5 µM; in the data active = fold change above about 3.3
FLuc stim CS: FLuc activators, initial screening, artefact control for FLuc-dependent activation tests, biochemical, ATPlite luminescence; ATPlite luciferase biochemical, 10 min; 0 = ATP-free wells, 1 = DMSO control; activation factor at 10 µM; 200,000 tested, under 10 active; Luciferin 4-monooxygenase (Photinus pyralis), P08659;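 active = luciferase activation factor, scaled between plate controls, of at least 2 with compound at 10 µM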
Target sequence (P08659 whole entry, looked up): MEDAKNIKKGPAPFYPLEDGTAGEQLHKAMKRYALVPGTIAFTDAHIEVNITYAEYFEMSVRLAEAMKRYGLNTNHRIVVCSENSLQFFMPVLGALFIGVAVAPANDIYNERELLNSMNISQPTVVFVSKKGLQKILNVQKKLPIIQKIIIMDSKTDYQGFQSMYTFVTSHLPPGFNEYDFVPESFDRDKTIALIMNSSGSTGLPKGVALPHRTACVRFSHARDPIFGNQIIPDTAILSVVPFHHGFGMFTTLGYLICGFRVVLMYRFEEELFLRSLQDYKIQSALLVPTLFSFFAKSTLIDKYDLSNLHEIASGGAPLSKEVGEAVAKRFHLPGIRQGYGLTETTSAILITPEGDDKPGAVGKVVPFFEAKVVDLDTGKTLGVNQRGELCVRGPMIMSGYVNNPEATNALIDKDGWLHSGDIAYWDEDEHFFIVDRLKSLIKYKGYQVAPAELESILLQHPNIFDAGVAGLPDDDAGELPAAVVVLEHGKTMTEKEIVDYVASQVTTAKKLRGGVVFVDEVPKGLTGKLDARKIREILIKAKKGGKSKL
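Assay system – cell-free luciferase reagent · Medium – PBS-based ATP solution · Dosing – test compounds dosed from 2 mM stocks in 100% DMSO · Timing – 10 min, room temperature · Technique – light output (luminescence) · Measure – luminescence gain marking luciferase activators · Controls – No-ATP low control, compound-free enzyme-plus-ATP high control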
FLuc inhib CS: firefly luciferase enzyme inhibitors, primary screen, artefact control for luciferase-based inhibitor screens, biochemical, luminescence, ATPLite | Luciferin 4-monooxygenase (Photinus pyralis), P08659 | 10 min | inhibition, % at 10 µM | 200,000 compounds, 1.5% hits | AID 1006, 2008;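 active = inhibition above about 50% when tested at 10 µM, limit read from the data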
APP 5'UTR act: activators of APP 5'UTR luciferase reporter, primary screen, SH-SY5Y cells; 190,000 compounds, 1% hits; AID 1276, 2008; SH-SY5Y APP 5'UTR luciferase reporter, luminescence; zero percent = DMSO vehicle wells; activation, % at 2 µM;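 active = activation above a set limit, based on mean plus 3 SD of controls, cut at about 140% in these data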
Starred values were filed as active, the others as inactive. A selection: hits, their analogues and other compounds. The true share with any hit is near 3.5%.

Screening O=C(COC(=O)c1ccc(Cl)nc1)c1ccc2c(c1)OCCO2 returned Pf gamet viab 20.6, STAT1 activator 100.5, NF-kB expr up 1.18, FLuc stim CS 0.1, FLuc inhib CS 88.0* and APP 5'UTR act 45.5.
For O=C(N/N=C/C(Br)=C/c1ccccc1)c1n[nH]c2c1CCC2 the results were STAT1 activator 146.3*, NF-kB expr up 7.95*, FLuc stim CS 0.5 and FLuc inhib CS 47.0.
CCCc1ccc(-c2cc(C(=O)NN3CCOCC3)c3ccccc3n2)cc1 was read as Pf gamet viab 0.7, STAT1 activator 119.9, NF-kB expr up 1.19, FLuc stim CS 0.4, FLuc inhib CS 58.9* and APP 5'UTR act 39.3.
O=C(Nc1ccc(NC(=O)c2ccco2)nc1)c1ccccn1 was read as STAT1 activator 127.5, NF-kB expr up 2.82, FLuc stim CS 0.4, FLuc inhib CS 60.9* and APP 5'UTR act 106.2.
Screening CCOc1ccc(S(=O)(=O)NCc2ccc(F)cc2)c2cccnc12 returned STAT1 activator 100.7, NF-kB expr up 0.88, FLuc stim CS 1, FLuc inhib CS -4.2 and APP 5'UTR act 7.8.
For CC(=O)Oc1ccc(Cl)cc1/C=C/c1cc(OC(C)=O)c2ccccc2n1 the results were STAT1 activator 100.2, NF-kB expr up 1.11, FLuc stim CS 1, FLuc inhib CS -1.0 and APP 5'UTR act -1.1.
`CCOC(=O)c1c(C)nc(C)c(C(=O)OCC)c1-c1ccccc1` gave STAT1 activator 101.1, NF-kB expr up 1.02, FLuc stim CS 1, FLuc inhib CS -4.2 and APP 5'UTR act 20.1.
Screening Cc1cc(C)c2c(N)c3cccc(C)c3nc2n1 returned Pf gamet viab 15.4, STAT1 activator 147.6*, NF-kB expr up 0.97, FLuc stim CS 1.1, FLuc inhib CS -5.6 and APP 5'UTR act -27.4.
For N/C(=N\OC(=O)/C=C/c1ccccc1Cl)c1ccccn1 the results were Pf gamet viab -20.1, STAT1 activator 59.2, NF-kB expr up 4.1*, FLuc stim CS 0.3, FLuc inhib CS 74.0* and APP 5'UTR act 123.5.
Screening N#Cc1c(/N=C/C=C/c2ccccc2)sc2c1CCCC2 returned STAT1 activator 91.9, NF-kB expr up 1.04, FLuc stim CS 0.9, FLuc inhib CS 5.3 and APP 5'UTR act 5.2.
`O=C(CCN1CCN(c2ccccc2)CC1)Nc1cccc(Br)c1` gave STAT1 activator 87.7, NF-kB expr up 1.16, FLuc stim CS 1.1, FLuc inhib CS -8.0 and APP 5'UTR act -2.1.
`Cc1cccc(-c2nc(=S)c3c(o2)CCCC3)c1` gave Pf gamet viab 14.1, STAT1 activator 139.0*, NF-kB expr up 2.7, FLuc stim CS 0.5, FLuc inhib CS 46.1 and APP 5'UTR act 117.6.
For O=C(O)CCC(=O)c1ccc2c(c1)OCCO2 the results were STAT1 activator 98.8, NF-kB expr up 1.14, FLuc stim CS 1.1 and FLuc inhib CS -5.3.
CCc1ccc(CN(C(=O)c2cc3ccccc3oc2=O)C2CCS(=O)(=O)C2)cc1 (stereo unspecified) was read as Pf gamet viab -5.0, STAT1 activator 129.2*, NF-kB expr up 4.12*, FLuc stim CS 1, FLuc inhib CS 4.9 and APP 5'UTR act 105.4.
For CCOc1ccc(-n2nnnc2-c2nc3ccccc3s2)cc1 the results were Pf gamet viab -4.8, STAT1 activator 139.8*, NF-kB expr up 1.32, FLuc stim CS 0.7, FLuc inhib CS 33.9 and APP 5'UTR act 122.9.
Screening O=C(O)C[C@H]1c2ccc(C(F)(F)F)cc2S(=O)(=O)N1C1CCCCC1 returned Pf gamet viab -3.6.
CCN(CC(=O)Nc1ccc2c(c1)OCCO2)C(=O)/C=C/c1ccccc1 was read as Pf gamet viab -17.9, STAT1 activator 109.1, NF-kB expr up 1.55, FLuc stim CS 1, FLuc inhib CS 0.3 and APP 5'UTR act -9.4.
`CCCCOc1ccc2c(c1)C(=O)c1cc(O)ccc1-2` gave Pf gamet viab -7.2, STAT1 activator 148.8*, FLuc stim CS 0.9, FLuc inhib CS 14.4 and APP 5'UTR act 98.8.
`COc1ccc(/C(N)=N/O)cc1O` gave STAT1 activator 106.5, NF-kB expr up 1.02, FLuc stim CS 1, FLuc inhib CS -4.9 and APP 5'UTR act -13.1.
`COC(=O)c1ccc(-c2nc3ccccc3[nH]2)cc1` gave Pf gamet viab 16.5, STAT1 activator 121.6, NF-kB expr up 7.09*, FLuc stim CS 0.1, FLuc inhib CS 91.2* and APP 5'UTR act 130.7.
